Activity calls are given as the source filed them. The rule behind the calls is not given here.
Experiments:
Mus musculus [1] = test: In vivo binding affinity to beta-amyloid plaque in PDAPP transgenic mouse hippocampus CA1 region at 50 mg/kg, ip after 48 hrs; type: functional, organism-based; design: dose 50 mg/kg
Method in brief: (§1)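 Ten-month-old PDAPP mice given a single 50 mg/kg ip dose, vehicle 10% DMSO/PBS, with vehicle-only animals as control. Perfused with 4% PFA at 48 h; brain sections postfixed in 4% PFA for 5 min and mounted. CA1 and dentate gyrus plaques imaged by fluorescence microscopy at 10× and 40×.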

[2] = molecular target: Amyloid-beta precursor protein (Homo sapiens) (UniProt P05067); test: Binding affinity to beta-amyloid plaque in normal human brain after 30 mins by fluorescence microscopy; type: tissue-based
Method in brief: (§2)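 Frozen sections (10 μm) of human AD brain and age-matched control brain. Stained 30 min with 50 μM compound in 9:1 PBS/EtOH, washed in 75% EtOH, 95% EtOH and xylene, then fluorescence-imaged through a DAPI filter.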

[3] = molecular target: Amyloid-beta precursor protein (Homo sapiens) (UniProt P05067); test: Binding affinity to beta-amyloid plaque in brain of patient with Alzheimer's disease after 30 mins by fluorescence microscopy; type: tissue-based; method in brief: as §2
Mus musculus [4] = test: In vivo binding affinity to beta-amyloid plaque in mouse hippocampus dentate gyrus region at 50 mg/kg, ip after 48 hrs; type: functional, organism-based; design: dose 50 mg/kg
Mus musculus [5] = test: In vivo binding affinity to beta-amyloid plaque in PDAPP transgenic mouse hippocampus dentate gyrus region at 50 mg/kg, ip after 48 hrs; type: functional, organism-based; design: dose 50 mg/kg; method in brief: as §1
[6] = Binding affinity to aggregated amyloid beta (1 to 40) by fluorescence titration analysis
[7] = test system: Radical scavenging activity; test: Antioxidant activity assessed as DPPH radical scavenging activity by spectrophotometric analysis; type: functional
Method in brief: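 DPPH (100 μM) in MeOH mixed with test compound from 0 nM to 5 mM; compounds came from ~15 mM DMSO stocks diluted in MeOH. Loss of absorbance at 517 nm read on a plate reader. Each concentration run in triplicate; IC50 taken from a sigmoidal dose-response fit.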

Mus musculus [8] = organism: Mus musculus; test: Binding affinity to beta-amyloid plaque in APP/PS1 transgenic mouse brain assessed as signal-to-noise ratio after 30 mins by DAPI staining; type: tissue-based
Method in brief: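 Eleven-month-old APP/PS1 mice (Tg2576 × PS1 M146L 6.1) perfusion-fixed with 4% paraformaldehyde; cryosections 10 μm, three per concentration. Stained 30 min with 50 μM compound in 9:1 PBS/EtOH, then washed in 75% EtOH, 95% EtOH and xylene. Imaged through a DAPI filter; S/N taken from five plaque versus five background regions across three plaques per section.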

Amyloid-beta precursor protein (Homo sapiens), sequence (P05067 whole entry): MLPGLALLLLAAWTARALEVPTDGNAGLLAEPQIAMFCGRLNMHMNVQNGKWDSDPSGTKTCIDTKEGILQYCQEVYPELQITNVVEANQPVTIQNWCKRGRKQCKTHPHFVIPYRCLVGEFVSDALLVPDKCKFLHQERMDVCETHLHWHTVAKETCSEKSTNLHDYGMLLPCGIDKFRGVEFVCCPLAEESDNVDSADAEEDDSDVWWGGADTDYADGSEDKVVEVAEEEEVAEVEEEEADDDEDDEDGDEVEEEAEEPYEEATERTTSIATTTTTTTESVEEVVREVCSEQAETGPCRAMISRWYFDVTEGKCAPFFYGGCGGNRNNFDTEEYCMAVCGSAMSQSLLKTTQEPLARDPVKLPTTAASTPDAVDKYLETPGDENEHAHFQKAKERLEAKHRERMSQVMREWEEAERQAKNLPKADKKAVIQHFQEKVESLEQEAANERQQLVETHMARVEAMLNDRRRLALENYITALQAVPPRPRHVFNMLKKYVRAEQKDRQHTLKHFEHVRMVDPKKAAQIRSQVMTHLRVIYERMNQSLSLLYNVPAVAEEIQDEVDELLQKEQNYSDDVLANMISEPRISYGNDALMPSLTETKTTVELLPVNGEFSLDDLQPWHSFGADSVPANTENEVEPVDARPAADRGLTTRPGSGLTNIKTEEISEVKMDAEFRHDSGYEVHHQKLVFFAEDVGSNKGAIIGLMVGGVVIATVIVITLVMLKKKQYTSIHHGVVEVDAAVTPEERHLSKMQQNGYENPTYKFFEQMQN

Structure (SMILES): Oc1ccc(/C=C/c2ccc(/C=C/c3ccc(O)cc3)cc2)cc1
- Activity (Mus musculus [1]): Active
- Activity [2]: inactive
- Activity [3]: Active
- Activity (Mus musculus [4]): inactive
- Activity (Mus musculus [5]): Active
- Kd [6]: 0.0095 µM
- IC50 [7]: 3.1 µM
- Ratio (Mus musculus [8]): 14

Structure (SMILES): Oc1ccc(/C=C/c2ccccc2/C=C/c2ccc(O)cc2)cc1
- Kd [6]: 6.3 µM
- IC50 [7]: 4 µM
- Ratio (Mus musculus [8]): 5.1

Structure (SMILES): Oc1cc(O)cc(/C=C/c2ccc(/C=C/c3cc(O)cc(O)c3)cc2)c1
- Activity (Mus musculus [1]): Active
- Activity [2]: inactive
- Activity [3]: Active
- Activity (Mus musculus [4]): inactive
- Activity (Mus musculus [5]): Active
- Kd [6]: 0.16 µM
- IC50 [7]: 5.1 µM
- Ratio (Mus musculus [8]): 9.6

Structure (SMILES): Oc1ccc(/C=C/c2ccc(O)cc2)cc1 [TRANS-4,4'-DIHYDROXYSTILBENE]
- Kd [6]: 9.2 µM
- IC50 [7]: 1.8 µM
- Ratio (Mus musculus [8]): 5.2

Structure (SMILES): O=c1c(O)c(-c2ccc(O)c(O)c2)oc2cc(O)cc(O)c12 [QUERCETIN]
- IC50 [7]: 1.3 µM

Structure (SMILES): Oc1ccc(/C=C/c2cccc(/C=C/c3ccc(O)cc3)c2)cc1
- Kd [6]: 2.5 µM
- IC50 [7]: 3.4 µM
- Ratio (Mus musculus [8]): 3.1

Structure (SMILES): Oc1cccc(/C=C/c2ccc(/C=C/c3ccc(O)c(O)c3)cc2)c1
- Kd [6]: 0.2 µM
- IC50 [7]: 9.1 µM
- Ratio (Mus musculus [8]): 5.6

Structure (SMILES): Oc1cccc(/C=C/c2ccc(/C=C/c3cccc(O)c3)cc2)c1
- Activity (Mus musculus [1]): Active
- Activity [2]: inactive
- Activity [3]: Active
- Activity (Mus musculus [4]): inactive
- Activity (Mus musculus [5]): Active
- Kd [6]: 0.0053 µM
- IC50 [7]: > 100 µM
- Ratio (Mus musculus [8]): 9.6

Structure (SMILES): Oc1ccc(/C=C/c2ccc(/C=C/c3cc(O)cc(O)c3)cc2)cc1
- Kd [6]: 0.19 µM
- IC50 [7]: 4.5 µM
- Ratio (Mus musculus [8]): 3.8

Structure (SMILES): Oc1ccc(/C=C/c2ccc(/C=C/c3cccc(O)c3)cc2)cc1
- Kd [6]: 3.5 µM
- IC50 [7]: 3.5 µM
- Ratio (Mus musculus [8]): 9

Structure (SMILES): Oc1ccc(C#Cc2ccc(C#Cc3ccc(O)cc3)cc2)cc1
- Kd [6]: 0.054 µM
- IC50 [7]: 45 µM
- Ratio (Mus musculus [8]): 5.9

Structure (SMILES): Oc1ccccc1/C=C/c1ccc(/C=C/c2ccccc2O)cc1
- Kd [6]: 0.8 µM
- IC50 [7]: 4 µM
- Ratio (Mus musculus [8]): 11

Structure (SMILES): Oc1ccc(/C=C/c2cc(O)cc(O)c2)cc1 [RESVERATROL]
- IC50 [7]: 62 µM

Structure (SMILES): Oc1ccc(/C=C/c2ccc(/C=C/c3ccccc3)cc2)cc1
- Kd [6]: 0.16 µM
- IC50 [7]: 5.6 µM
- Ratio (Mus musculus [8]): 8.1

Structure (SMILES): Oc1ccc(/C=C/c2ccc(/C=C/c3ccc(O)c(O)c3)cc2)cc1
- Kd [6]: 0.26 µM
- IC50 [7]: > 100 µM
- Ratio (Mus musculus [8]): 9.1
